From ChEMBL document CHEMBL1126560, “Endothelin-1 analogues substituted at both position 18 and 19: highly potent endothelin antagonists with no selectivity for either receptor subtype ETA or ETB” (J Med Chem, 1993)

Key:
[1] = biological target: T1, Endothelin receptor type B (Bos taurus, UniProt P28088); experiment: Tested for the competitive binding versus [125I]- ET-1 determined in bovine cerebrum membrane for Endothelin B receptor; format: cell membranes
T1 sequence (P28088 whole entry): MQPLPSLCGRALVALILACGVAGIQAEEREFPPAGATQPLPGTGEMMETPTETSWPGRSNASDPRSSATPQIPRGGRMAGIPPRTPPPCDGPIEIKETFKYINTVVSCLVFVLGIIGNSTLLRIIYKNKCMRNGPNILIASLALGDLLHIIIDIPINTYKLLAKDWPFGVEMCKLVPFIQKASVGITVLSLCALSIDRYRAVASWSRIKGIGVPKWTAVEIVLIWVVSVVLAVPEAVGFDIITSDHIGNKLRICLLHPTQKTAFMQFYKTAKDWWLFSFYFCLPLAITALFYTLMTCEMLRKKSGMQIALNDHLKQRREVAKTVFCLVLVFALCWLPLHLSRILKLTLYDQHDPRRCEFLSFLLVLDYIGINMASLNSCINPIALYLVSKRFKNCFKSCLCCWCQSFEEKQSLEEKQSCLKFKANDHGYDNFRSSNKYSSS
Method in brief: (§1)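 Membranes (porcine cardiac ventricle at 12 μg/mL for ETA; bovine cerebrum at 150 μg/mL for ETB) in pH 7.2 Tris/EGTA/Mg acetate/0.1% BSA buffer with protease inhibitors. Incubated with 100 pM [125I]ET-1 and varied compound for 1 h at 25 °C, then filtered and counted by gamma counter. IC50 given as mean ± SEM of ≥3 determinations.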

Endothelin-1 receptor [2] = biological target: T2, Endothelin-1 receptor (Sus scrofa, UniProt Q29010); experiment: ETA receptor antagonist activity was measured by inhibition of ET-1 induced vasoconstriction in isolated porcine coronary artery; format: functional, tissue-based; details: read-out: pA2 (converted)
T2 sequence (Q29010 whole entry): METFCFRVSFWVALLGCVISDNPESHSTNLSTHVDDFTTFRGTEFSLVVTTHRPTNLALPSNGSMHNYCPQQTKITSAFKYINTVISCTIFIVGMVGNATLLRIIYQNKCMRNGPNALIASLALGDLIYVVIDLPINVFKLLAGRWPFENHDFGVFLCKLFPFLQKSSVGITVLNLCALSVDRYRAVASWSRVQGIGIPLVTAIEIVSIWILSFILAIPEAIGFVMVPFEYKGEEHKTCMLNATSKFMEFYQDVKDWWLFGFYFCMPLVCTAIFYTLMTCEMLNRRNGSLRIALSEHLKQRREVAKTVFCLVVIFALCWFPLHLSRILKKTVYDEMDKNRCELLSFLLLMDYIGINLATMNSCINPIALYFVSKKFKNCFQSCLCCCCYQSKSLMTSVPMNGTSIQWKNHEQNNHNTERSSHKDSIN
Method in brief: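 Porcine right coronary artery, endothelium-denuded 2 × 5-mm helical strips in Krebs-Henseleit, 95% O2-5% CO2, 37 °C, isometric tension. Compound added 15 min before cumulative ET-1. Tension normalized to 60 mM KCl. pA2 by van Rossum's method; n in parentheses.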

[3] = biological target: T3, Endothelin receptor, ET-A/ET-B (Homo sapiens, UniProt P24530+P25101); experiment: (§2) Antagonism of sarafotoxin S6c-induced vasoconstriction in rabbit pulmonary artery at both ETA and ETB receptors; format: functional, Oryctolagus cuniculus; details: target entry is the homologue from another species
T3 sequence (P24530 whole entry): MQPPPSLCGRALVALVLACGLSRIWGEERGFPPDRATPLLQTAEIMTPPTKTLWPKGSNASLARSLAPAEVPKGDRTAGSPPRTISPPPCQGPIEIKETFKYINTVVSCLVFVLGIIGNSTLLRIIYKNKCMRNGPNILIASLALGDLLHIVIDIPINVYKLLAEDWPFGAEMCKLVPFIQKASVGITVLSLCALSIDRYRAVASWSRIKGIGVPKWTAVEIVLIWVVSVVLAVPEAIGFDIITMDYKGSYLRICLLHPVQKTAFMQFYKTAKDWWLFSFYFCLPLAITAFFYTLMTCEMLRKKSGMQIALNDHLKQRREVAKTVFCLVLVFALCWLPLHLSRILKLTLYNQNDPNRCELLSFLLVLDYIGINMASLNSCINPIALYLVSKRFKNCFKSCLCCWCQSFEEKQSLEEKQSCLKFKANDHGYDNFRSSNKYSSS
T3 sequence (P25101 whole entry): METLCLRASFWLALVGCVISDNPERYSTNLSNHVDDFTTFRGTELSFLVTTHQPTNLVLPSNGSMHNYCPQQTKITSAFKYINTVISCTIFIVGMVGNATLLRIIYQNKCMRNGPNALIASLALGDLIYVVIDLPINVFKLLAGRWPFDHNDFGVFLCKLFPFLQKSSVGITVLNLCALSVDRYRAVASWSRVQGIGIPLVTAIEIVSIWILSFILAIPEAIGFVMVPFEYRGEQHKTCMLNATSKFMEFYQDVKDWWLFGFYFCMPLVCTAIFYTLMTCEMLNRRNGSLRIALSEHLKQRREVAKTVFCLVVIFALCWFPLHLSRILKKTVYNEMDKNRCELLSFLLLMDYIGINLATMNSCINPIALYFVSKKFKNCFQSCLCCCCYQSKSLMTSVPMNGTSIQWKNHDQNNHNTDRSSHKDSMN
Method in brief: (§3)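 Rabbit pulmonary artery, endothelium-denuded 5-mm rings in Krebs-Henseleit, 95% O2-5% CO2, 37 °C, isometric tension. Compound added 15 min before cumulative sarafotoxin S6c. Tension normalized to 60 mM KCl response. Antagonism given as pA2 (van Rossum) or pD2' value; n in parentheses.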

Endothelin-1 receptor [4] = biological target: T2, Endothelin-1 receptor; experiment: Tested for the competitive binding versus [125I]- ET-1 determined in porcine cardiac ventricular membrane for Endothelin A receptor; method in brief: as §1
[5] = biological target: T4, Endothelin-1 receptor (Sus scrofa) (UniProt Q29010); experiment: Tested for the ETA receptor agonist activity by measuring maximum vasoconstriction in porcine coronary artery; format: functional, tissue-based
T4 sequence (whole entry): T2 sequence (Q29010 whole entry)
Method in brief: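 Porcine right coronary artery, endothelium-denuded helical strips in Krebs-Henseleit, 37 °C, isometric tension. Compound applied cumulatively, up to 1 μM. Maximal contraction expressed as % of 60 mM KCl-induced tension; n in parentheses.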

[6] = biological target: Endothelin receptor, ET-A/ET-B (Homo sapiens) (UniProt P24530+P25101); experiment: as §2; format: functional; details: Oryctolagus cuniculus; target entry is the homologue from another species; method in brief: as §3

| Structure (SMILES) | IC50 [1] [nM] | Kb (Endothelin-1 receptor [2]) [nM] | pA2 [3] | IC50 (Endothelin-1 receptor [4]) [nM] | Max vasoconstriction [5] | pD2 [6] |
| --- | --- | --- | --- | --- | --- | --- |
| CC[C@H](C)[C@H](NC(=O)[C@H](CC(C)(C)C)NC(=O)[C@@H](NC(=O)[C@H](CC(C)C)NC(=O)[C@H](Cc1c[nH]cn1)NC(=O)[C@@H]1CSSC[C@H](N)C(=O)N[C@@H](CO)C(=O)N[C@H]2CSSC[C@H](NC(=O)[C@H](CCC(=O)O)NC(=O)[C@H](CCCCN)NC(=O)[C@H](CC(=O)O)NC(=O)[C@H](CCSC)NC(=O)[C@H](CC(C)C)NC(=O)[C@H](CO)NC(=O)[C@H](CO)NC2=O)C(=O)N[C@@H](C(C)C)C(=O)N[C@@H](Cc2ccc(O)cc2)C(=O)N[C@@H](Cc2ccccc2)C(=O)N1)[C@@H](C)O)C(=O)N[C@@H](Cc1c[nH]c2ccccc12)C(=O)O | 0.25 | 39.8 | 8.4 | 0.7 | – | – |
| CC[C@H](C)[C@H](NC(=O)[C@H](CC(C)C)NC(=O)[C@@H](NC(=O)[C@H](CC(C)C)NC(=O)[C@H](Cc1c[nH]cn1)NC(=O)[C@@H]1CSSC[C@@H](N)C(=O)N[C@@H](CO)C(=O)N[C@@H]2CSSC[C@@H](NC(=O)[C@H](CCC(=O)O)NC(=O)[C@@H](CCCCN)NC(=O)[C@H](CC(=O)O)NC(=O)[C@@H](CCSC)NC(=O)[C@H](CC(C)C)NC(=O)[C@@H](CO)NC(=O)[C@H](CO)NC2=O)C(=O)N[C@@H](C(C)C)C(=O)N[C@H](Cc2ccc(O)cc2)C(=O)N[C@@H](Cc2ccccc2)C(=O)N1)[C@H](C)O)C(=O)N[C@@H](Cc1c[nH]c2ccccc12)C(=O)O | – | – | – | – | 4 | 8.7 |
